The record followed here is ChEMBL document CHEMBL3217512, “Indole/triazole conjugates are selective inhibitors and inducers of bacterial biofilms” (Medchemcomm, 2013).

As a reminder, the inhibition is the share of the control response that was lost under treatment. Usually IC50 stands for the point on the concentration scale where inhibition reaches its midpoint.

For data set [1], the system named is Escherichia coli. As to the kind of experiment: Antimicrobial activity against Escherichia coli K-12 ER2718 assessed as effect on planktonic growth at PC50 after 2 to 24 hrs by colony count method. In kind it is organism-based. As to conditions: in vivo.
The subject of data set [2] is Escherichia coli. As to the kind of experiment: Reversal of N-(2-(4-(((3aR,8aR)-1,2,3,3a,8,8a-hexahydropyrrolo[2,3-b]indol-3a-yl)methyl)-1H-1,2,3-triazol-1-yl)ethyl)-4-hexylbenzamide-induced biofilm inhibition in Escherichia coli K-12 ER2718 at PC75 relative to control. Details: scale not given: the % may be the effect or the level left. The data set is classed as functional. An outline of the steps:
(§1)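 E. coli static crystal violet biofilm assay. The inducer was added at its PC25, PC50 or PC75 concentration together with the reference inhibitor at a fixed concentration. Reversal was taken as the reduction in the inhibitor's anti-biofilm activity.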

Data set [3] relates to Staphylococcus aureus. As to the kind of experiment: Antimicrobial activity against methicillin-resistant Staphylococcus aureus BAA 44 assessed as effect on planktonic growth at IC50 after 2 to 24 hrs. The data set is classed as organism-based. As to conditions: in vivo.
The test system of data set [4] is Escherichia coli. As to the kind of experiment: Antimicrobial activity against Escherichia coli K-12 ER2718 assessed as effect on planktonic growth at PC25 in presence of N-(2-(4-(((3aR,8aR)-1,2,3,3a,8,8a-hexahydropyrrolo[2,3-b]indol-3a-yl)methyl)-1H-1,2,3-triazol-1-yl)ethyl)-4-hexylbenzamide. The data set is classed as organism-based.
Data set [5] has as its system Escherichia coli. As to the kind of experiment: Antimicrobial activity against Escherichia coli K-12 ER2718 assessed as effect on planktonic growth at PC50 in presence of N-(2-(4-(((3aR,8aR)-1,2,3,3a,8,8a-hexahydropyrrolo[2,3-b]indol-3a-yl)methyl)-1H-1,2,3-triazol-1-yl)ethyl)-4-hexylbenzamide. The data set is classed as organism-based. Conditions: in vivo.
In data set [6] the test system is Escherichia coli. As to the kind of experiment: Antimicrobial activity against Escherichia coli K-12 ER2718 assessed as effect on planktonic growth at PC75 after 2 to 24 hrs. In kind it is organism-based. As to conditions: in vivo.
For data set [7], the system named is Staphylococcus aureus. As to the kind of experiment: Antimicrobial activity against Staphylococcus aureus 29213 assessed as effect on planktonic growth at IC50 after 2 to 24 hrs by colony count method. In kind it is organism-based. Conditions: in vivo.
Data set [8] concerns Escherichia coli. As to the kind of experiment: Antimicrobial activity against Escherichia coli K-12 ER2718 assessed as effect on planktonic growth at PC75 in presence of N-(2-(4-(((3aR,8aR)-1,2,3,3a,8,8a-hexahydropyrrolo[2,3-b]indol-3a-yl)methyl)-1H-1,2,3-triazol-1-yl)ethyl)-4-hexylbenzamide. As to conditions: in vivo. The data set is classed as organism-based.
The test system of data set [9] is Acinetobacter baumannii. As to the kind of experiment: Inhibition of biofilm formation in Acinetobacter baumannii 19606 at 150 uM after 24 hrs by crystal violet staining-based assay relative to control. In kind it is functional. As to conditions: ATCC 19606 = CIP 70.34 = JCM 6841, 24 h.
For data set [10], the system named is Acinetobacter baumannii. As to the kind of experiment: Antimicrobial activity against Acinetobacter baumannii 19606 assessed as effect on planktonic growth at IC50 after 2 to 24 hrs by colony count method. Set-up: species or system ATCC 19606.
Data set [11] concerns Staphylococcus aureus. As to the kind of experiment: Inhibition of biofilm formation in methicillin-resistant Staphylococcus aureus BAA 44 after 24 hrs by crystal violet staining-based assay. The data set is classed as functional, organism-based. As to conditions: BAA 44, 24 h. The essentials: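 Static biofilm development in MRSA, read out by crystal violet staining against an untreated control. Initial screen at 150 μM. Inhibitors then went to dose-response, with IC50 taken as the concentration giving 50% inhibition of biofilm growth. Induction was judged at 50 μM: under 50% induction counted as "inducer", over 50% as "strong inducer".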

Data set [12] concerns Escherichia coli. As to the kind of experiment: Antimicrobial activity against Escherichia coli K-12 ER2718 assessed as effect on planktonic growth at PC50 after 2 to 24 hrs. The data set is classed as organism-based.
Data set [13] has as its system Acinetobacter baumannii. As to the kind of experiment: Antimicrobial activity against Acinetobacter baumannii 19606 assessed as effect on planktonic growth at IC50 after 2 to 24 hrs. Set-up: species or system ATCC 19606.
Data set [14] deals with Escherichia coli. As to the kind of experiment: Induction of biofilm formation in Escherichia coli K-12 ER2718 assessed as concentration required for 25% promotion of biofilm formation after 24 hrs by crystal violet staining-based assay. The data set is classed as functional. The essentials: (§2)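 For strong inducers of E. coli biofilm, dose-response curves were run in the static crystal violet assay. PC25, PC50 and PC75 are the concentrations promoting biofilm formation by 25%, 50% and 75%.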

Data set [15] relates to Escherichia coli. As to the kind of experiment: Induction of biofilm formation in Escherichia coli K-12 ER2718 at 50 uM after 24 hrs by crystal violet staining-based assay relative to control. The data set is classed as functional. The essentials:
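Static biofilm assay with compounds at 50 μM and crystal violet read-out, relative to an untreated control. Compounds increasing biofilm by less than 50% were called inducers, and by more than 50% strong inducers.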

Data set [16] concerns Escherichia coli. As to the kind of experiment: Antimicrobial activity against Escherichia coli K-12 ER2718 assessed as effect on planktonic growth at PC75 after 2 to 24 hrs by colony count method. In kind it is organism-based. Conditions: in vivo.
The test system of data set [17] is Escherichia coli. As to the kind of experiment: Reversal of N-(2-(4-(((3aR,8aR)-1,2,3,3a,8,8a-hexahydropyrrolo[2,3-b]indol-3a-yl)methyl)-1H-1,2,3-triazol-1-yl)ethyl)-4-hexylbenzamide-induced biofilm inhibition in Escherichia coli K-12 ER2718. The data set is classed as functional, organism-based. An outline of the steps: as §1
The test system of data set [18] is Escherichia coli. As to the kind of experiment: Antimicrobial activity against Escherichia coli K-12 ER2718 assessed as effect on planktonic growth at PC25 after 2 to 24 hrs by colony count method. The data set is classed as organism-based.
The subject of data set [19] is Escherichia coli. As to the kind of experiment: Reversal of N-(2-(4-(((3aR,8aR)-1,2,3,3a,8,8a-hexahydropyrrolo[2,3-b]indol-3a-yl)methyl)-1H-1,2,3-triazol-1-yl)ethyl)-4-hexylbenzamide-induced biofilm inhibition in Escherichia coli K-12 ER2718 at PC50 relative to control. The data set is classed as functional. Details: scale not given: the % may be the effect or the level left. The essentials:
as §1

Data set [20] has as its system Staphylococcus aureus. As to the kind of experiment: Inhibition of biofilm formation in Staphylococcus aureus 29213 after 24 hrs by crystal violet staining-based assay. In kind it is functional, organism-based. Conditions: Staphylococcus aureus, 29213, 24 h. The essentials:
(§3)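 Compounds active in the 150 μM screen were taken into dose-response studies under static conditions with a crystal violet read-out. IC50 is the concentration that inhibits 50% of biofilm growth relative to an untreated control.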

Data set [21] relates to Staphylococcus aureus. As to the kind of experiment: Antimicrobial activity against methicillin-resistant Staphylococcus aureus BAA 44 assessed as effect on planktonic growth at IC50 after 2 to 24 hrs by colony count method. The data set is classed as organism-based. As to conditions: in vivo.
In data set [22] the test system is Escherichia coli. As to the kind of experiment: Antimicrobial activity against Escherichia coli K-12 ER2718 assessed as effect on planktonic growth at IC50 after 2 to 24 hrs by colony count method. In kind it is organism-based.
Data set [23] has as its system Escherichia coli. As to the kind of experiment: Induction of biofilm formation in Escherichia coli K-12 ER2718 assessed as concentration required for 50% promotion of biofilm formation after 24 hrs by crystal violet staining-based assay. In kind it is functional. An outline of the steps: as §2
In data set [24] the test system is Escherichia coli. As to the kind of experiment: Antimicrobial activity against Escherichia coli K-12 ER2718 assessed as effect on planktonic growth at PC25 after 2 to 24 hrs. The data set is classed as organism-based.
Data set [25] concerns Escherichia coli. As to the kind of experiment: Antimicrobial activity against Escherichia coli K-12 ER2718 assessed as effect on planktonic growth at IC50 after 2 to 24 hrs. The data set is classed as organism-based.
For data set [26], the system named is Staphylococcus aureus. As to the kind of experiment: Antimicrobial activity against Staphylococcus aureus 29213 assessed as effect on planktonic growth at IC50 after 2 to 24 hrs. In kind it is organism-based. As to conditions: in vivo.
For data set [27], the system named is Escherichia coli. As to the kind of experiment: Induction of biofilm formation in Escherichia coli K-12 ER2718 assessed as concentration required for 75% promotion of biofilm formation after 24 hrs by crystal violet staining-based assay. In kind it is functional. The essentials: as §2
The test system of data set [28] is Escherichia coli. As to the kind of experiment: Antimicrobial activity against Escherichia coli K-12 ER2718 assessed as effect on planktonic growth at 50 uM after 2 to 24 hrs. The data set is classed as organism-based. An outline of the steps:
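Growth curve analysis of planktonic bacteria with each biofilm inducer at 50 μM, used to assess toxicity.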

Data set [29] relates to Escherichia coli. As to the kind of experiment: Reversal of N-(2-(4-(((3aR,8aR)-1,2,3,3a,8,8a-hexahydropyrrolo[2,3-b]indol-3a-yl)methyl)-1H-1,2,3-triazol-1-yl)ethyl)-4-hexylbenzamide-induced biofilm inhibition in Escherichia coli K-12 ER2718 at PC25 relative to control. In kind it is functional. Details: scale not given: the % may be the effect or the level left. An outline of the steps:
as §1

For data set [30], the system named is Escherichia coli. As to the kind of experiment: Inhibition of biofilm formation in Escherichia coli K-12 ER2718 after 24 hrs by crystal violet staining-based assay. Conditions: K-12 ER2718, 24 h. In kind it is functional, organism-based. The essentials: as §3

As for `CCCCCCc1ccc(C(=O)NCCn2cc(Cc3c[nH]c4ccccc34)nn2)cc1`, the Activity entry was “Non-toxic” in data set [1]; 87% in data set [2]; “Non-toxic” in data set [3]; “Non-toxic” in [4]; “Non-toxic” in data set [5]; “Non-toxic” in data set [6]. Moreover, the Activity result in data set [7] is “Non-toxic”; in [8] it was “Non-toxic”; in data set [10], “Non-toxic”; in data set [12], “Non-toxic”; in [13] it was “Non-toxic”; in data set [14] it was 47.8 µM. In addition, the Activity is over 50% in [15]; “Non-toxic” in [16]; “Dose-dependent effect” in data set [17]; “Non-toxic” in data set [18]; 47% in data set [19]; “Non-toxic” in data set [21]. The Activity entry in [22] is “Non-toxic”; in data set [23] it was 82.6 µM; in data set [24] it was “Non-toxic”; in [25], “Non-toxic”; in [26] it was “Non-toxic”; in data set [27] it was 160.7 µM. Further, the Activity entry in data set [28] was “Non-toxic”; in [29], 7.7%. In data set [9], the inhibition at 150 µM is 25%. For the same compound, the IC50 in data set [11] came to 313 µM; in [20], 174 µM.

Turning to `CCCCCCc1ccc(C(=O)NCCn2cc(C[C@@]34CCN[C@@H]3Nc3ccccc34)nn2)cc1`, the IC50 is 3.4 µM in [11], 100 µM in data set [30] and 12.5 µM in [20].
